The source of these data is ChEMBL document CHEMBL1124406 (J Med Chem, 1989).

In assay [1] the test system is L1210. Nature of the assay: Compound was measured for growth inhibition of L1210 cells in the presence of thymidine plus hypoxanthine. The format is functional, cell-based. The note with it: Mus musculus. Summed up:
(§1)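 Reversal test of an antifolate effect on L1210 cell growth in culture. The drug is given alongside one of three supplements: thymidine alone at 10 μM, hypoxanthine alone at 100 μM, or thymidine 10 μM plus hypoxanthine 100 μM together.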

The species named for assay [2] is Mus musculus. Kind of assay: Vmax of compound was derived from purified Folyl-polyglutamate synthase from mouse liver. In a few lines:
(§2)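 FPGS was partially purified from mouse liver, and the compounds were run as substrates. Km, Vmax and Vmax/Km came from the kinetic data. Vmax and Vmax/Km are expressed relative to aminopterin run in the same experiment. Each compound was tested in 2–3 experiments on different days.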

The subject of assay [3] is L1210. Kind of assay: Inhibition of cell growth against L1210 murine leukemia cells. The format is functional, cell-based. The following applies: Mus musculus.
The species named for assay [4] is Mus musculus. Nature of the assay: Ratio of Vmax and Km relative to AMT. Summed up: as §2
The subject of assay [5] is L1210. Kind of assay: Compound was measured for growth inhibition of L1210 cells in standard medium. The assay is classed as functional, cell-based. The following applies: Mus musculus.
The subject of assay [6] is L1210. Nature of the assay: Compound was measured for growth inhibition of L1210 cells in the presence of thymidine. The assay is classed as functional, cell-based. The following applies: Mus musculus. In a few lines:
as §1

For assay [7], the species on record is Mus musculus. Kind of assay: Kinetic constant of compound was derived from purified Folyl-polyglutamate synthase from mouse liver. Summed up: as §2
A short description of assay [8]: Inhibition of cell growth against WI-L2 cells. The assay is classed as functional, cell-based. The following applies: Homo sapiens, WIL2.
The subject of assay [9] is L1210. Kind of assay: Compound was measured for growth inhibition of L1210 cells in the presence of hypoxanthine. The format is functional, cell-based. The following applies: Mus musculus. In a few lines: as §1
In the next assay the target is T1, Dihydrofolate reductase (Homo sapiens, UniProt P00374).
T1 sequence (P00374 whole entry): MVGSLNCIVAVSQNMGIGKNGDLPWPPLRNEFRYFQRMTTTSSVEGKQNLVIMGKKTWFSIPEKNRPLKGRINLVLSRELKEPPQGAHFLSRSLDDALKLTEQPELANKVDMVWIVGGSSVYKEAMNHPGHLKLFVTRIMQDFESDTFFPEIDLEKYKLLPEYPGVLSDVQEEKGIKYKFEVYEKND
Kind of assay: Compound was tested for its inhibitory activity against dihydrofolate reductase (DHFR), isolated from MTX-resistant WI-L2 cells. The assay is classed as cell-based.

As usually defined, the IC50 is the point on the concentration scale where inhibition reaches its midpoint. For orientation: Km means the concentration of substrate that gives half-maximal velocity.

Regarding `Nc1ncnc2ncc(CNc3ccc(C(=O)NC(CCC(=O)O)C(=O)O)cc3)nc12` (centres undefined), the IC50 is over 100000 nM in the assay on L1210 [1]; 82 nM with L1210 [3]; 82 nM with L1210 [5]; 160 nM in the assay with L1210 [6]; 81 nM in [8]; 260 nM in the assay with L1210 [9]. The Vmax in the assay filed under Mus musculus [2] came out at 0.87. Moreover, the Ratio in the assay filed under Mus musculus [4] turned out to be 0.74. Also, the Km in the assay listed under Mus musculus [7] stood at 26.4 µM.
As for `Cc1nc(N)c2nc(CNc3ccc(C(=O)NC(CCC(=O)O)C(=O)O)cc3)cnc2n1` (centres undefined), the half-inhibitory concentration (IC50) is over 100000 nM in the assay with L1210 [1]; 42 nM in the assay on L1210 [3]; over 50000 nM against Dihydrofolate reductase; 42 nM in the assay on L1210 [5]; 130 nM with L1210 [6]; 28 nM in assay [8]. Also, in the assay on L1210 [9], the half-maximal inhibitory concentration (IC50) was 160 nM. The Vmax in the assay filed under Mus musculus [2] stood at 0.77. The Ratio in the assay filed under Mus musculus [4] is 0.6. The Michaelis constant (Km) in the assay filed under Mus musculus [7] amounted to 31.7 µM.
Regarding `CN(Cc1cnc2nc(N)nc(N)c2n1)c1ccc(C(=O)N[C@@H](CCC(=O)O)C(=O)O)cc1` [METHOTREXATE], the IC50 was found to be 9 nM with L1210 [3] and 13 nM in [8].
Turning to `Nc1nc(N)c2nc(CNc3ccc(C(=O)N[C@@H](CCC(=O)O)C(=O)O)cc3)cnc2n1`, the Vmax in the assay filed under Mus musculus [2] came out at 1. For the same molecule, the Ratio in the assay filed under Mus musculus [4] turned out to be 1. For the same molecule, in the assay listed under Mus musculus [7], the Michaelis constant (Km) amounted to 22.8 µM.
